# Test results as given in ChEMBL document CHEMBL4689842, “EUbOPEN Chemogenomics Library wave 1” (2021).
# System: U2OS
# Experiment: Multiplex assay against U2OS
# Format: toxicity, cell-based
# Settings: human
# In short: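 Compound was added to live cells that had been stained at seeding with Hoechst33342, BioTracker Green Microtubule Cytoskeleton Dye, MitoTracker Red and Annexin V Alexa Fluor 680, and imaging followed on a CQ1 microscope at 37°C and 5% CO2. CellPathfinder machine-learning gating divided cells into Hoechst high-intensity objects or normal cells, normal cells into healthy, pyknosed or fragmented nuclei, and pyknosed cells into mitotic or apoptotic. Tubulin, mitochondrial-mass and membrane-permeability phenotypes are per cents of healthy-nucleus cells.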
# [1] = 12 h, 1 µM, compound concentration 1 uM, replicate 1
# [2] = 12 h, 1 µM, compound concentration 1 uM, replicate 2
# [3] = 12 h, 10 µM, compound concentration 10 uM, replicate 1
# [4] = 12 h, 10 µM, compound concentration 10 uM, replicate 2
# [5] = 24 h, 1 µM, compound concentration 1 uM, replicate 1
# [6] = 24 h, 1 µM, compound concentration 1 uM, replicate 2
# [7] = 24 h, 10 µM, compound concentration 10 uM, replicate 1
# [8] = 24 h, 10 µM, compound concentration 10 uM, replicate 2
# [9] = 48 h, 1 µM, compound concentration 1 uM, replicate 1
# [10] = 48 h, 1 µM, compound concentration 1 uM, replicate 2
# [11] = 48 h, 10 µM, compound concentration 10 uM, replicate 1
# [12] = 48 h, 10 µM, compound concentration 10 uM, replicate 2
smiles,measurement,setting,value
O=C1N/C(=N/c2ccccc2F)S/C1=C\c1ccc(C(=O)O)cc1,Population Apoptotic (%),[1],33%
same,Population Fragmented Nuclei (%),[1],8%
same,Population Healthy Nuclei (%),[1],85%
same,Population Hoechst High Intensity Objects (%),[1],9%
same,Population Membrane Permeable-Phenotype (%),[1],6%
same,Population Mitochondria Different-Phenotype (%),[1],10%
same,Population Mitotic Cells (%),[1],66%
same,Population Normal (%),[1],90%
same,Population Pyknosed Nuclei (%),[1],5%
same,Population Tubulin-Different-Phenotype (%),[1],7%
same,Total Cell Count,[1],130
same,Population Apoptotic (%),[2],0%
same,Population Fragmented Nuclei (%),[2],3%
same,Population Healthy Nuclei (%),[2],92%
same,Population Hoechst High Intensity Objects (%),[2],8%
same,Population Mitochondria Different-Phenotype (%),[2],16%
same,Population Mitotic Cells (%),[2],100%
same,Population Normal (%),[2],91%
same,Population Pyknosed Nuclei (%),[2],3%
same,Population Tubulin-Different-Phenotype (%),[2],24%
same,Total Cell Count,[2],66
same,Population Apoptotic (%),[3],25%
same,Population Fragmented Nuclei (%),[3],8%
same,Population Healthy Nuclei (%),[3],82%
same,Population Hoechst High Intensity Objects (%),[3],5%
same,Population Membrane Permeable-Phenotype (%),[3],6%
same,Population Mitochondria Different-Phenotype (%),[3],15%
same,Population Mitotic Cells (%),[3],75%
same,Population Normal (%),[3],94%
same,Population Pyknosed Nuclei (%),[3],8%
same,Population Tubulin-Different-Phenotype (%),[3],8%
same,Total Cell Count,[3],175
same,Population Apoptotic (%),[4],44%
same,Population Fragmented Nuclei (%),[4],4%
same,Population Healthy Nuclei (%),[4],81%
same,Population Hoechst High Intensity Objects (%),[4],8%
same,Population Membrane Permeable-Phenotype (%),[4],1%
same,Population Mitochondria Different-Phenotype (%),[4],9%
same,Population Mitotic Cells (%),[4],55%
same,Population Normal (%),[4],91%
same,Population Pyknosed Nuclei (%),[4],14%
same,Population Tubulin-Different-Phenotype (%),[4],9%
same,Total Cell Count,[4],59
same,Population Apoptotic (%),[5],33%
same,Population Fragmented Nuclei (%),[5],9%
same,Population Healthy Nuclei (%),[5],81%
same,Population Membrane Permeable-Phenotype (%),[5],4%
same,Population Mitochondria Different-Phenotype (%),[5],6%
same,Population Mitotic Cells (%),[5],66%
same,Population Pyknosed Nuclei (%),[5],8%
same,Population Tubulin-Different-Phenotype (%),[5],4%
same,Total Cell Count,[5],131
same,Population Apoptotic (%),[6],0%
same,Population Fragmented Nuclei (%),[6],7%
same,Population Healthy Nuclei (%),[6],85%
same,Population Hoechst High Intensity Objects (%),[6],5%
same,Population Membrane Permeable-Phenotype (%),[6],5%
same,Population Mitochondria Different-Phenotype (%),[6],10%
same,Population Mitotic Cells (%),[6],100%
same,Population Normal (%),[6],94%
same,Population Pyknosed Nuclei (%),[6],7%
same,Population Tubulin-Different-Phenotype (%),[6],23%
same,Total Cell Count,[6],69
same,Population Apoptotic (%),[7],20%
same,Population Fragmented Nuclei (%),[7],6%
same,Population Healthy Nuclei (%),[7],85%
same,Population Hoechst High Intensity Objects (%),[7],3%
same,Population Membrane Permeable-Phenotype (%),[7],4%
same,Population Mitochondria Different-Phenotype (%),[7],10%
same,Population Mitotic Cells (%),[7],80%
same,Population Normal (%),[7],96%
same,Population Pyknosed Nuclei (%),[7],8%
same,Population Tubulin-Different-Phenotype (%),[7],5%
same,Total Cell Count,[7],234
same,Population Apoptotic (%),[8],60%
same,Population Fragmented Nuclei (%),[8],5%
same,Population Healthy Nuclei (%),[8],88%
same,Population Hoechst High Intensity Objects (%),[8],5%
same,Population Membrane Permeable-Phenotype (%),[8],2%
same,Population Mitochondria Different-Phenotype (%),[8],6%
same,Population Mitotic Cells (%),[8],40%
same,Population Normal (%),[8],94%
same,Population Pyknosed Nuclei (%),[8],5%
same,Population Tubulin-Different-Phenotype (%),[8],16%
same,Total Cell Count,[8],73
same,Population Apoptotic (%),[9],27%
same,Population Healthy Nuclei (%),[9],86%
same,Population Hoechst High Intensity Objects (%),[9],1%
same,Population Membrane Permeable-Phenotype (%),[9],1%
same,Population Mitochondria Different-Phenotype (%),[9],14%
same,Population Mitotic Cells (%),[9],72%
same,Population Normal (%),[9],98%
same,Population Pyknosed Nuclei (%),[9],6%
same,Population Tubulin-Different-Phenotype (%),[9],6%
same,Total Cell Count,[9],134
same,Population Apoptotic (%),[10],0%
same,Population Fragmented Nuclei (%),[10],6%
same,Population Healthy Nuclei (%),[10],92%
same,Population Hoechst High Intensity Objects (%),[10],5%
same,Population Membrane Permeable-Phenotype (%),[10],7%
same,Population Mitochondria Different-Phenotype (%),[10],16%
same,Population Mitotic Cells (%),[10],100%
same,Population Normal (%),[10],94%
same,Population Pyknosed Nuclei (%),[10],1%
same,Population Tubulin-Different-Phenotype (%),[10],23%
same,Total Cell Count,[10],76
same,Population Apoptotic (%),[11],21%
same,Population Healthy Nuclei (%),[11],90%
same,Population Membrane Permeable-Phenotype (%),[11],2%
same,Population Mitochondria Different-Phenotype (%),[11],14%
same,Population Mitotic Cells (%),[11],78%
same,Population Pyknosed Nuclei (%),[11],5%
same,Population Tubulin-Different-Phenotype (%),[11],5%
same,Total Cell Count,[11],338
same,Population Apoptotic (%),[12],22%
same,Population Fragmented Nuclei (%),[12],4%
same,Population Healthy Nuclei (%),[12],83%
same,Population Hoechst High Intensity Objects (%),[12],2%
same,Population Membrane Permeable-Phenotype (%),[12],6%
same,Population Mitochondria Different-Phenotype (%),[12],9%
same,Population Mitotic Cells (%),[12],77%
same,Population Normal (%),[12],97%
same,Population Pyknosed Nuclei (%),[12],12%
same,Population Tubulin-Different-Phenotype (%),[12],22%
same,Total Cell Count,[12],105
